The values below come from ChEMBL document CHEMBL5316310, “Discovery of MK-8189, a Highly Potent and Selective PDE10A Inhibitor for the Treatment of Schizophrenia” (J Med Chem, 2023).

In series [1] the target is Somatostatin receptor type 2 (Homo sapiens, UniProt P30874). Put plainly: Displacement of [125I]somatostatin from human full-length recombinant SSTR2 expressed in CHO-K1 cells by radioligand binding assay. It is filed as cell-based. For orientation: Displacement assays read how much labelled ligand stays bound in the presence of the test substance.
Series [2] can be described thus: Unbound plasma clearance in rat. Particulars: in vivo. It is filed as ADME. In short, it runs like this: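 Rat unbound clearance (CLu) was calculated by dividing the measured rat plasma clearance by the rat plasma free fraction.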
Series [3] in a line: Solubility of compound in acidic simulated gastric fluid. It is filed as physicochemical. The conditions noted are these: simulated gi fluid.

Converted amounts (≈) assume the structure as drawn.

By IC50 is commonly meant the midpoint of a concentration-inhibition curve. By solubility is commonly meant how much of the substance goes into solution per volume.

Chain of Somatostatin receptor type 2 (P30874 whole entry): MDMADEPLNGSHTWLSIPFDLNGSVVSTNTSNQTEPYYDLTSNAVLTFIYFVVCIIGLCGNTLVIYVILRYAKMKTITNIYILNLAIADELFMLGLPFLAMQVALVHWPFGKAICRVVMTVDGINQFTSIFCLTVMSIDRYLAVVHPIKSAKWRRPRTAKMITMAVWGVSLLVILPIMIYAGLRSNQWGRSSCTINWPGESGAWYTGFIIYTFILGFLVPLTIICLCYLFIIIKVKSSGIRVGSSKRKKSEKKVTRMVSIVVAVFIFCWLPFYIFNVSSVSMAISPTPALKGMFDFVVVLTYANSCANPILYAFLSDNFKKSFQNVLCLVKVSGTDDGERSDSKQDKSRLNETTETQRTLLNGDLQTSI

Consider `Cc1ccc([C@H]2C[C@@H]2COc2cc(NCc3nnc(C)s3)nc(C)n2)nc1` [MK-8189], for which the IC50 in series [1] is 2800 nM. In series [2], the CL free worked out at 260 mL/min/kg. This compound also had a solubility in series [3] of 5000 µg/mL (≈ 13.1 mM).
